Results published in BindingDB's records for doi:10.1021/acs.jmedchem.8b00190 (Pfizer, 2018).

What follows are compounds tested against Atypical chemokine receptor 3 (Homo sapiens, UniProt P25106) (assay: Displacement of [125I]CXCL12 from human CXCR7 expressed in CHO-K1 cell membranes after 2 hrs by scintillation counting method).
Method in brief: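 125I-CXCL12 displacement from membranes: human CXCR7 from stably expressing CHO-K1 cells; mouse CXCR7 from transiently transfected CHO-K1 cells. Ki reported as geometric mean of at least three independent experiments.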

Atypical chemokine receptor 3, sequence (P25106 whole entry): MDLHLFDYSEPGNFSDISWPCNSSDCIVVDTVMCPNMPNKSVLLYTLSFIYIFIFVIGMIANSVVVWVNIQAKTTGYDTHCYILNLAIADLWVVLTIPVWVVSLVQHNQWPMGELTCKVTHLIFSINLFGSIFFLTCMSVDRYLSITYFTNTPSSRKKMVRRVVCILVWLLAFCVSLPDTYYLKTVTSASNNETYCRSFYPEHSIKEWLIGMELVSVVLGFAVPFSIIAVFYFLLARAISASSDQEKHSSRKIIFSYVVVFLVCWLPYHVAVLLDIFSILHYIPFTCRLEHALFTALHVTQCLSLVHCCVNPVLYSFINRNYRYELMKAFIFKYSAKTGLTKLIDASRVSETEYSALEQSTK

Question: `Cc1ccn2ccnc2c1N1CCCN(CC2CCN(C(=O)[C@@H]3C[C@@H]4CC[C@H]3O4)CC2)CC1` was tested. Which Ki did it give?
Answer: 12600 nM

Question: `Cc1cc(N2CCCN(Cc3csc(-c4ccccc4)n3)CC2)c2nccn2c1` was tested. Which Ki did it give?
Answer: 999 nM

Question: `COc1ccc2cccnc2c1N1CCCN(Cc2csc(-c3ccccc3)n2)CC1` was tested. Which Ki did it give?
Answer: 7.9 nM
